# Experimental data from ChEMBL document CHEMBL1153242, “Novel spiropiperidine-based stearoyl-CoA desaturase-1 inhibitors: Identification of 1'-{6-[5-(pyridin-3-ylmethyl)-1,3,4-oxadiazol-2-yl]pyridazin-3-yl}-5-(trifluoromethyl)-3,4-dihydrospiro[chromene-2,4'-piperidine]” (Bioorg Med Chem Lett, 2010).
# Legend:
# [1] = biological target: Stearoyl-CoA desaturase (Homo sapiens) (UniProt O00767); assay: Inhibition of SCD1 in human 293A cells S9 microsomal fraction assessed as conversion of [14C]stearate to [14C]oleate after 60 mins
# Stearoyl-CoA desaturase [2] = biological target: T1, Stearoyl-CoA desaturase (Homo sapiens, UniProt O00767); assay: Inhibition of human SCD1 expressed in human 293A cells assessed as conversion of [14C]stearate to [14C]oleate; type: cell-based
# T1 sequence (O00767 whole entry): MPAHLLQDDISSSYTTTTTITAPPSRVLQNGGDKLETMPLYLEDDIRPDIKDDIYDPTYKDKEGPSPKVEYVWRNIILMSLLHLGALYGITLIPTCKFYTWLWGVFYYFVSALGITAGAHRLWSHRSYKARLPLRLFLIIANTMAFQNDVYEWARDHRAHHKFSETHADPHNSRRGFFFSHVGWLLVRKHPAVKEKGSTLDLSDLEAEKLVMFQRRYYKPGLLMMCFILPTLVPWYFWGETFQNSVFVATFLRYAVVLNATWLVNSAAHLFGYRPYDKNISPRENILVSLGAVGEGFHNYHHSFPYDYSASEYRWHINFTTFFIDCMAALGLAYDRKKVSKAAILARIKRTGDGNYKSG
# [3] = AUC (0 to8 hrs) in C57BL/6J mouse at 20 mg/kg, po; type: ADME, organism-based; design: time < 8 hr, dose 20 mg/kg, route oral; settings: plasma
# Outline: (§1)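 Oral dose of 20 mg/kg in PG/Tween (4/1), given by intubation tube to C57BL/6J mice (n = 3). Plasma sampled up to 8 h after dosing and compound levels measured by LC/MS. Values are arithmetic means of at least two experiments.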
# Mus musculus [4] = assay: In vivo inhibition of SCD1 in non-fat diet-induced oral dosed C57BL/6J mouse liver assessed as conversion of ratio of [14C]oleate to [14C]stearate after 6 to 7 hrs; type: functional; settings: read-out: ID50 (the source's name)
# Outline: (§2)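 C57BL/6J mice on a non-fat diet (n = 2) dosed with inhibitor 2 h or 6 h before [14C]stearate. Mice killed 1 h after the [14C]stearate injection and livers removed. ID50 in mg/kg is the arithmetic mean of at least two experiments.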
# [5] = biological target: Stearoyl-CoA desaturase 1 (Mus musculus) (UniProt P13516); assay: Inhibition of SCD1 in mouse liver assessed as conversion of [14C]stearate to [14C]oleate after 60 mins in S9 microsomal fraction
# [6] = Cmax in C57BL/6J mouse at 20 mg/kg, po; type: ADME, organism-based; design: dose 20 mg/kg, route oral; settings: in vivo
# Outline: as §1
# Mus musculus [7] = assay: Reduction of desaturation index, ratio of C18:1 N9(cis)oleate to C18:0 streate in serum of low fat diet fed po dosed C57BL/6J mouse administered as single dose for 7 days measured after seventh dose; type: functional; design: scale not given: the % may be the effect or the level left; settings: in the assay text read “non-fat diet” for “low fat diet”
# Outline: (§3)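 C57BL/6J mice (n = 4) on a non-fat diet received oral doses once daily for 7 days, up to 3 mg/kg. The plasma desaturation index (C18:1/C18:0 ratio) served as the biomarker. Skin and eyes were inspected for abnormalities.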
# Mus musculus [8] = species on record: Mus musculus; assay: Toxicity in C57BL/6J mouse assessed as occurance of abnormilities in skin; type: organism-based; settings: in vivo
# Outline: as §3
# [9] = Tmax in C57BL/6J mouse at 20 mg/kg, po; type: ADME, organism-based; design: dose 20 mg/kg, route oral; settings: in vivo
# Outline: as §1
# [10] = Half life in C57BL/6J mouse at 20 mg/kg, po; type: ADME, organism-based; design: dose 20 mg/kg, route oral; settings: in vivo
# Outline: as §1
# Mus musculus [11] = species on record: Mus musculus; assay: Toxicity in C57BL/6J mouse assessed as occurance of abnormilities in eyes; type: organism-based; settings: in vivo
# Outline: as §3
# Mus musculus [12] = assay: In vivo inhibition of SCD1 in non-fat diet-induced oral dosed C57BL/6J mouse liver assessed as conversion of ratio of [14C]oleate to [14C]stearate after 2 to 3 hrs; type: functional; settings: read-out: ID50 (the source's name)
# Outline: as §2
# Mus musculus [13] = assay: (§4) Oral bioavailability in C57BL/6J mouse at 20 mg/kg; type: ADME, organism-based; settings: in vivo
# Stearoyl-CoA desaturase [14] = biological target: T1, Stearoyl-CoA desaturase; assay: Inhibition of SCD1 in human 293A cell microsomal fraction assessed as conversion of [14C]stearate to [14C]oleate after 60 mins at 0.4 uM
# Mus musculus [15] = assay: In vivo inhibition of SCD1 in db/db mouse liver assessed as conversion of [14C]stearate to [14C]oleate administered through oral gavage; type: functional; settings: read-out: ID50 (the source's name)
# [16] = Volume of distribution in C57BL/6J mouse at 5 mg/kg, iv; type: ADME, organism-based; design: dose 5 mg/kg, route intravenous; settings: in vivo
# Outline: (§5)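 Single iv dose of 5 mg/kg in DMA/Tween80/saline (10/10/80), injected into the tail vein of C57BL/6J mice (n = 2). Plasma collected up to 8 h after dosing and compound measured by LC/MS. Values are arithmetic means of at least two experiments.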
# [17] = Clearance in C57BL/6J mouse at 5 mg/kg, iv; type: ADME, organism-based; design: dose 5 mg/kg, route intravenous; settings: in vivo
# Outline: as §5
# [18] = as §4; type: ADME, organism-based; settings: C57BL/6J, in vivo
IC50 [1],IC50 (Stearoyl-CoA desaturase [2]),IC50 [5],SMILES,ED50 (Mus musculus [15]),further results
0.03 nM,0.8 nM,0.06 nM,FC(F)(F)c1cccc2c1CCC1(CCN(c3ccc(-c4nnc(Cc5cccnc5)o4)nn3)CC1)O2,–,AUC(0-t) at 8 h [3]: 7800 ng·h/mL; ED50 (Mus musculus [4]): 0.8 mg/kg; Cmax [6]: 2600 ng/mL; Activity (Mus musculus [7]): 75%; Activity (Mus musculus [8]): Non-toxic; Tmax [9]: 1 h; half-life [10]: 1.4 h; Activity (Mus musculus [11]): Non-toxic; ED50 (Mus musculus [12]): 0.5 mg/kg; F (Mus musculus [13]): Not Active
2 nM,35 nM,16 nM,FC(F)(F)c1cccc2c1CCC1(CCN(c3ccc(-c4nnc(CCc5cccnc5)o4)nn3)CC1)O2,–,–
–,–,76 nM,O=C(NCC(O)c1ccccc1)c1ccc(N2CCC3(CC2)Cc2ccccc2CO3)nn1 (stereo not drawn),–,IC50 (Stearoyl-CoA desaturase [14]): > 400 nM
–,–,–,O=C(NCC(O)c1ccccc1)c1ccc(N2CCC3(CC2)CC(O)c2c(F)cccc2O3)nn1 (stereo not drawn),7 mg/kg,–
4 nM,38 nM,65 nM,Cn1nc(Cc2cccnc2)nc1-c1ccc(N2CCC3(CCc4c(cccc4C(F)(F)F)O3)CC2)nn1,–,–
> 10000 nM,–,–,O=C(NCC(O)c1ccccc1)c1ccc(N2CCC3(CC2)Oc2ccccc2CC3=O)nn1 (stereo not drawn),–,–
0.13 nM,4 nM,1 nM,FC(F)(F)c1cccc2c1CCC1(CCN(c3ccc(-c4nnc(Cc5cccnc5)[nH]4)nn3)CC1)O2,–,–
300 nM,560 nM,49 nM,O=C(NCC(O)c1ccccc1)c1ccc(N2CCC3(CC2)Oc2ccccc2CC3O)nn1 (stereo not drawn),–,–
–,–,–,O=C(NCC(O)c1cccnc1)c1ccc(N2CCC3(CCc4c(F)ccc(F)c4O3)CC2)nn1 (stereo not drawn),5 mg/kg,–
–,–,–,O=C(NCC(O)c1ccccc1)c1ccc(N2CCC3(CC2)CC(O)c2ccccc2O3)nn1 (stereo not drawn),15 mg/kg,–
12 nM,7 nM,6 nM,O=C(NCC(O)c1cccnc1)c1ccc(N2CCC3(CCc4c(F)cccc4O3)CC2)nn1 (stereo not drawn),2 mg/kg,–
–,–,–,O=C(NCC(O)c1cccnc1)c1ccc(N2CCC3(CCc4c(Cl)cccc4O3)CC2)nn1 (stereo not drawn),3 mg/kg,–
–,–,–,Cc1cccc2c1CCC1(CCN(c3ccc(C(=O)NCC(O)c4cccnc4)nn3)CC1)O2 (stereo not drawn),4 mg/kg,–
2000 nM,–,–,O=C(NCC(O)c1ccccc1)c1ccc(N2CCC3(CC2)Cc2ccccc2C3=O)nn1 (stereo not drawn),–,–
> 1000 nM,–,–,O=C(NCC(O)c1ccccc1)c1ccc(N2CCC3(CC2)CC(O)c2cc(F)ccc2O3)nn1 (stereo not drawn),–,–
> 1000 nM,–,–,COc1cccc2c1C(O)CC1(CCN(c3ccc(C(=O)NCC(O)c4ccccc4)nn3)CC1)O2 (stereo not drawn),–,–
–,–,–,O=C(NCC(O)c1ccccc1)c1ccc(N2CCC3(CC2)CC(O)c2ccc(F)cc2O3)nn1 (stereo not drawn),20 mg/kg,–
790 nM,–,61 nM,O=C(NCC(O)c1ccccc1)c1ccc(N2CCC3(C=Cc4ccccc4O3)CC2)nn1 (stereo not drawn),–,–
–,–,> 10000 nM,O=C(NCC(O)c1ccccc1)c1ccc(N2CCC3(CC2)Oc2ccccc2C3=O)nn1 (stereo not drawn),–,–
–,–,–,O=C(NCC(O)c1cccnc1)c1ccc(N2CCC3(CCc4c(cccc4C(F)(F)F)O3)CC2)nn1 (stereo not drawn),0.8 mg/kg,AUC(0-t) at 8 h [3]: 13000 ng·h/mL; ED50 (Mus musculus [4]): 2.5 mg/kg; Vd [16]: 1 L/kg; Cmax [6]: 3500 ng/mL; Tmax [9]: 1 h; clearance [17]: 17 mL/min/kg; half-life [10]: 2 h; ED50 (Mus musculus [12]): 0.9 mg/kg; bioavailability [18]: 67%
–,–,> 10000 nM,FC(F)(F)c1cccc2c1CCC1(CCN(c3ccc(-c4nnc(-c5cccnc5)o4)nn3)CC1)O2,–,–
250 nM,690 nM,50 nM,O=C(NCC(O)c1ccccc1)c1ccc(N2CCC3(CC2)CC(=O)c2ccccc2O3)nn1 (stereo not drawn),–,–
